This passage reports Activity, IC50 and inhibition results from ChEMBL document CHEMBL3994580, “A novel class of α-glucosidase and HMG-CoA reductase inhibitors from Ganoderma leucocontextum and the anti-diabetic properties of ganomycin I in KK-Ay mice” (Eur J Med Chem, 2017).

Data set [1] has as its system Mus musculus. Kind of data set: Acute toxicity in mouse assessed as convulsion up to […], po up to 14 days. In kind it is organism-based. As to conditions: in vivo, 336 h.
A short description of data set [2]: Inhibition of alpha-glucosidase in rat small intestinal mucosa assessed as reduction in glucose production using p-nitrophenyl alpha-D-glucopyranoside as substrate measured after 40 mins by glucose oxidase assay. The procedure, abridged:
(§1)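 Rat small intestinal mucosa enzyme. Compound in DMSO mixed with substrate (maltose, sucrose or pNPG) and enzyme in 0.1 M phosphate buffer pH 6.9, incubated 40 min. Glucose released measured by glucose oxidase kit at 550 nm. Blank lacked enzyme, control lacked compound. Percent inhibition calculated from blank-corrected OD.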

Data set [3] can be described thus: Inhibition of baker's yeast alpha-glucosidase using p-nitrophenyl alpha-D-glucopyranoside as substrate preincubated for 10 mins followed by substrate addition measured for 15 mins. The arrangement: species or system Saccharomyces cerevisiae. The gist of the method: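 Baker's yeast α-glucosidase with pNPG, read at 405 nm. Control contained phosphate buffer in place of compound, and blank contained buffer in place of enzyme.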

Data set [4] concerns Mus musculus. Kind of data set: Antidiabetic activity in KK-Ay diabetic mouse model assessed as increase in insulin sensitivity index at 1 to 5 mg/kg/day administered via oral gavage once daily for 21 days. It is filed as functional, organism-based. The gist of the method: (§2)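 Male KK-Ay mice (8 weeks old) on high-fat diet with water ad libitum, dosed by gavage once daily for 21 days (1 or 5 mg/kg test; rosiglitazone 10 mg/kg); female C57BL/6J mice as normal controls. Blood collected at study end. Serum lipids, insulin and glucose measured per cited method. ISI calculated from fasting blood glucose and fasting insulin. Mean ± SEM, n = 7-8.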

Data set [5] has as its system Mus musculus. Kind of data set: Decrease in lipid droplet accumulation in liver in KK-Ay diabetic mouse model at 5 mg/kg/day administered via oral gavage once daily for 21 days by haematoxylin and eosin staining based microscopic or morphometric method. It is filed as functional, organism-based. The procedure, abridged:
(§3)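 At study end, liver and abdominal white adipose tissue were fixed in 10% formaldehyde PBS (pH 7.4), paraffin-embedded, sectioned and stained with haematoxylin/eosin. Sections were assessed by microscopy or morphometry at 20×.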

Data set [6] has as its system Mus musculus. Kind of data set: Toxicity in KK-Ay diabetic mouse model assessed as decrease in body weight at 1 to 5 mg/kg/day administered via oral gavage once daily measured every 3 days post two weeks of compound treatment. In kind it is organism-based. Conditions: in vivo, 72 h. The procedure, abridged:
(§4)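 In high-fat-fed KK-Ay mice gavaged once daily for 21 days, individual body weight and cage food consumption were recorded every 3 days. Mean ± SEM, n = 8.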

In data set [7] the test system is Mus musculus. Kind of data set: Antidiabetic activity in KK-Ay diabetic mouse model assessed as reduction in HbA1C level at 1 to 5 mg/kg/day administered via oral gavage once daily for 21 days. In kind it is functional, organism-based.
Data set [8] concerns Mus musculus. Kind of data set: Decrease in size of adipocytes in abdominal white adipose tissue in KK-Ay diabetic mouse model at 5 mg/kg/day administered via oral gavage once daily for 21 days by haematoxylin and eosin staining based microscopic or morphometric method. It is filed as functional, organism-based. The gist of the method:
as §3

The subject of data set [9] is Mus musculus. Kind of data set: Hypolipidemic activity in KK-Ay diabetic mouse model assessed as reduction in serum total cholesterol level at 1 to 5 mg/kg/day administered via oral gavage once daily for 21 days. It is filed as functional, organism-based. The gist of the method:
as §2

The test system of data set [10] is Mus musculus. Kind of data set: Acute toxicity in mouse assessed as changes in nature of urine up to 3 g/kg, po up to 14 days. Conditions: in vivo, 336 h.
The subject of data set [11] is Mus musculus. Kind of data set: Hypoglycemic activity in KK-Ay diabetic mouse model assessed as increase in liver hepatic glycogen level at 1 to 5 mg/kg/day administered via oral gavage once daily for 4 weeks. In kind it is functional, organism-based.
The target in data set [12] is T1, 3-hydroxy-3-methylglutaryl-coenzyme A reductase (Sus scrofa) (UniProt Q1W675).
T1 sequence (whole entry): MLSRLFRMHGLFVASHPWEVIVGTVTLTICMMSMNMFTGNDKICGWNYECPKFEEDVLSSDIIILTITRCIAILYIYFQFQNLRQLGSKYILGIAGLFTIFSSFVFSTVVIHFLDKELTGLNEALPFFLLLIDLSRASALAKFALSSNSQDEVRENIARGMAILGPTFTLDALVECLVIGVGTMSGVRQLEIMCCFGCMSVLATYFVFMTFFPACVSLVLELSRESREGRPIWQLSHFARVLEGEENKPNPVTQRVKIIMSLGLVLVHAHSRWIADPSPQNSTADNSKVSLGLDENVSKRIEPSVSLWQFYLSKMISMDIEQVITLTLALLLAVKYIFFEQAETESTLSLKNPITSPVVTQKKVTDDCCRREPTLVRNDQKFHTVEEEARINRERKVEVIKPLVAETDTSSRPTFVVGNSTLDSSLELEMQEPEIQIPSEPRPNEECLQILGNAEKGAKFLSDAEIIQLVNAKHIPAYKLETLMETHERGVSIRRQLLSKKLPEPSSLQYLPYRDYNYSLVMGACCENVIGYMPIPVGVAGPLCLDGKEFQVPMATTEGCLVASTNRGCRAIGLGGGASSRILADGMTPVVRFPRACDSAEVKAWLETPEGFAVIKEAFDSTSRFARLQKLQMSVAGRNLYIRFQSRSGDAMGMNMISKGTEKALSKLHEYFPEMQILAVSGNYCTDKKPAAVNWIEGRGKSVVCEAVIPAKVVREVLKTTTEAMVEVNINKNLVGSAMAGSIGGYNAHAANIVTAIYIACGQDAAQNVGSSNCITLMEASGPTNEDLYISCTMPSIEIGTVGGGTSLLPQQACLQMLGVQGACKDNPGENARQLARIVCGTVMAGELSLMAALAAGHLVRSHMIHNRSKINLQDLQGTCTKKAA
Kind of data set: Non-competitive inhibition of HMG-CoA reductase in pig liver microsomes using varying levels of HMG-CoA as substrate preincubated for 5 mins followed by NADPH addition measured after 15 mins by Lineweaver-Burk plot analysis. The procedure, abridged: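 HMG-CoA reductase kinetics: inhibitor at 5 to 20 μM, HMG-CoA at 2, 4, 6 and 8 μM. Initial velocities with and without inhibitor analysed by Lineweaver-Burk double-reciprocal plots.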
For orientation: Liver microsomes are vesicles of endoplasmic reticulum, rich in cytochrome P450 enzymes.

For data set [13], the system named is Mus musculus. Kind of data set: Toxicity in KK-Ay diabetic mouse model assessed as changes in body weight at 1 to 5 mg/kg/day administered via oral gavage once daily measured every 3 days during first two weeks of compound dosing. It is filed as organism-based. Conditions: in vivo, 72 h. The gist of the method: as §4
Data set [14] relates to Mus musculus. Kind of data set: Decrease in serum AST level in KK-Ay diabetic mouse model at 1 to 5 mg/kg/day administered via oral gavage once daily for 21 days. It is filed as functional, organism-based. The gist of the method: as §2
Data set [15] relates to Mus musculus. Kind of data set: Acute toxicity in mouse assessed as changes in nature of stool up to 3 g/kg, po up to 14 days. Conditions: in vivo, 336 h.
For data set [16], the target named is Sucrase-isomaltase, intestinal (Rattus norvegicus, UniProt P23739). Kind of data set: Inhibition of sucrase in rat small intestinal mucosa assessed as reduction in glucose production using sucrose as substrate measured after 40 mins by glucose oxidase assay. The gist of the method: as §1
Sucrase-isomaltase, intestinal, sequence (P23739 1-1013 limits assumed): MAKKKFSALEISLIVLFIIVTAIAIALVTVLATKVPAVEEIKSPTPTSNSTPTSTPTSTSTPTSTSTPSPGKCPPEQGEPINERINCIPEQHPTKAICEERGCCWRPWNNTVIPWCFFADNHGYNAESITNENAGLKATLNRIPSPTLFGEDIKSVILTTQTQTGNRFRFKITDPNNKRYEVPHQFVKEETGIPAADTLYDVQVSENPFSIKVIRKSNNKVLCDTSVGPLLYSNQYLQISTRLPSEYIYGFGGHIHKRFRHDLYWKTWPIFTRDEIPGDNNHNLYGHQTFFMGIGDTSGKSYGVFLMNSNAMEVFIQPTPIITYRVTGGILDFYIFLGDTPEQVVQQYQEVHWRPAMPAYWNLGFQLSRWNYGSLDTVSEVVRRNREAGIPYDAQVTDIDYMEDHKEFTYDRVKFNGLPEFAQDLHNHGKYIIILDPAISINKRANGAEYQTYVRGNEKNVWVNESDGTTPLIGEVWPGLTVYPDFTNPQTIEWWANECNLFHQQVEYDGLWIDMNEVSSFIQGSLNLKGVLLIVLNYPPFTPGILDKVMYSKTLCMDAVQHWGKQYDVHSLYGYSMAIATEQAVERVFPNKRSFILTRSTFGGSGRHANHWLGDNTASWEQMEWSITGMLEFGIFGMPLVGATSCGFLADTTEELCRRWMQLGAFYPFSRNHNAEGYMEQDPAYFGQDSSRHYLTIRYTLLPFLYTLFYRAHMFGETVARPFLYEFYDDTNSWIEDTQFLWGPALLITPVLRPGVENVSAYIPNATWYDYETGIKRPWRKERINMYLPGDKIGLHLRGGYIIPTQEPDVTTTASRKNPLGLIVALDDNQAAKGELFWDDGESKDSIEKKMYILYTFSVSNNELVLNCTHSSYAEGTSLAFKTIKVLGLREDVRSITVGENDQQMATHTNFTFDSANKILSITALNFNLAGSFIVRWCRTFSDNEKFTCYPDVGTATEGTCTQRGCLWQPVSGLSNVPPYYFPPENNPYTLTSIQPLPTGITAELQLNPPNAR
Sucrase-isomaltase, intestinal, sequence (P23739 1014-1841 limits assumed): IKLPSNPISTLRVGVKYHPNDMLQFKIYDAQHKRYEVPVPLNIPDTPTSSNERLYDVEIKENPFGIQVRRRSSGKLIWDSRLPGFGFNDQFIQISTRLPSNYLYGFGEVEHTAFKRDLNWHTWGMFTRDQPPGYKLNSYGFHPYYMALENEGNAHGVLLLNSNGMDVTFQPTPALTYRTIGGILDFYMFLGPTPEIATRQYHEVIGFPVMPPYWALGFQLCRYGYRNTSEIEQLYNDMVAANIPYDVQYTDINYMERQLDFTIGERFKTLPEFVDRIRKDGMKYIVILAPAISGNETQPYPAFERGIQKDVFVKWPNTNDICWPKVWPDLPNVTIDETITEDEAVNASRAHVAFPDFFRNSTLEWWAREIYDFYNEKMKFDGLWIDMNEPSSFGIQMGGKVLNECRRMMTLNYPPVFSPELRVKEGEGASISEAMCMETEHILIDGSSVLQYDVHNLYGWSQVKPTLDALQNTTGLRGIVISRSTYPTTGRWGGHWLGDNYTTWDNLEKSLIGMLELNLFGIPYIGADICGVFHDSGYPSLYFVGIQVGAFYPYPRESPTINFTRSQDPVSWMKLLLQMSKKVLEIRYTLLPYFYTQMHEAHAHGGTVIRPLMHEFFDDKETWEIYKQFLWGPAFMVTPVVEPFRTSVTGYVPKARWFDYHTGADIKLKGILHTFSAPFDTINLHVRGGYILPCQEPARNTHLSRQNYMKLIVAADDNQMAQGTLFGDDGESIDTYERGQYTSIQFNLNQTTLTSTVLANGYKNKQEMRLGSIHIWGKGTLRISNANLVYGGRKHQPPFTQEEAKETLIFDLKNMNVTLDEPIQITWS
Data set [17] addresses T1, 3-hydroxy-3-methylglutaryl-coenzyme A reductase (Sus scrofa). Kind of data set: (§5) Inhibition of HMG-CoA reductase in pig liver microsomes using HMG-CoA as substrate preincubated for 5 mins followed by NADPH addition measured after 15 mins by colorimetric method. The procedure, abridged:
(§6)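 HMG-CoA reductase activity followed by absorbance at 340 nm. Blank had potassium phosphate buffer instead of enzyme, and control had buffer instead of compound. Percent inhibition calculated from blank-corrected OD.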

Data set [18] concerns the target T2, 3-hydroxy-3-methylglutaryl-coenzyme A reductase (Sus scrofa, UniProt Q1W675).
T2 sequence (Q1W675 whole entry): T1 sequence (whole entry)
The description is as §5. The gist of the method:
as §6

The nature of data set [19]: Inhibition of maltase in rat small intestinal mucosa assessed as reduction in glucose production using maltose as substrate measured after 40 mins by glucose oxidase assay. The gist of the method: as §1

Activity calls are given as the source filed them. The rule behind the calls is not given here.

`CC(C)=CCC/C(C)=C/CCC1=C[C@H](c2cc(O)ccc2O)OC1=O`: the Activity entry is “Non-Toxic” in data set [1]; “Toxic” in data set [6]; “Non-Toxic” in [10]; “Non-Toxic” in data set [13]; “Non-Toxic” in data set [15]. The IC50 worked out at 400 nM in data set [2]; 300 nM in data set [3]; 67.6 µM in [16]; 12.3 µM in data set [18]; 3.6 µM in data set [19]. In addition, the result in data set [4], in [5], in data set [7], in data set [8], in data set [9] and in [11] was Active. Further, the outcome in [14] was Active. Moreover, the inhibition result in data set [12] is “Active”. In addition, the inhibition entry in data set [17] was “Dose-dependent effect”.

As usually defined, the IC50 is the midpoint of a concentration-inhibition curve.
